Data published in ChEMBL document CHEMBL4376893, “Identification of Psychoplastogenic N,N-Dimethylaminoisotryptamine (isoDMT) Analogues through Structure-Activity Relationship Studies” (2020).
Activity calls are given as the source filed them. The calls are words filed in the database; no cut-off is given here.

Columns and labels:
[1] = test system: Cortical neurone; test: Induction of dendritogenesis in Sprague-Dawley rat cortical neurons assessed as dendritic arbor complexity at 10 uM after 1 hr supplemented with fresh neurobasal medium measured after 71 hrs by Alexa Fluor 488 dye based imaging analysis; assay type: functional, cell-based
In short: (§1)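 Cortical neurons from timed-pregnant Sprague Dawley rats, about 15,000 cells/well in B27 Neurobasal. On DIV3, dosed 1 h at 0.1% DMSO (10 μM standard; 10 pM–10 μM in concentration-response runs), then medium replaced and grown 71 h. PFA-fixed, MAP2 immunostained with Alexa Fluor 488 secondary, 20x imaging. Blinded Sholl analysis, Nmax = maximum crossings; ≥6 wells over 2 plates from independent dams.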

[2] = test system: Cortical neurone; test: Induction of dendritogenesis in Sprague-Dawley rat cortical neurons assessed as increase in dendritic arbor complex at 1 nM after 1 hr supplemented with fresh neurobasal medium measured after 71 hrs by Alexa Fluor 488 dye based imaging analysis; assay type: functional, cell-based; in short: as §1
[3] = species on record: Danio rerio; test: Induction of acute behavioural changes in wild type zebrafish Singapore at 7 days post-fertilization stage after 1 hr by imaging analysis; assay type: functional
In short: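 Wild-type Singapore larvae at 7 dpf, 8 per well in 300 μL egg water, rested 1 h at RT. DMSO stocks added (0.4% DMSO), then 1 h RT incubation. After 5 min dark acclimation, a 17-min acoustic/visual stimulus battery was run under IR video. Locomotion was taken as changed pixels. Random-forest out-of-bag accuracy versus vehicle wells was used, n = 21 wells.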

[4] = test system: Mus musculus; test: Induction of head-twitch response in iv dosed C57BL/6J mouse assessed as reduction in hallucinogenic potential measured after 20 mins; assay type: functional, organism-based
[5] = target: 5-hydroxytryptamine receptor 2A (Rattus norvegicus) (UniProt P14842); settings: Sprague-Dawley, 1 uM
[6] = test system: Mus musculus; test: Induction of head-twitch response in C57BL/6J mouse assessed as reduction in hallucinogenic potential at 1 to 50 mg/kg, iv measured after 20 mins; assay type: functional, organism-based

5-hydroxytryptamine receptor 2A (Rattus norvegicus), sequence (P14842 whole entry): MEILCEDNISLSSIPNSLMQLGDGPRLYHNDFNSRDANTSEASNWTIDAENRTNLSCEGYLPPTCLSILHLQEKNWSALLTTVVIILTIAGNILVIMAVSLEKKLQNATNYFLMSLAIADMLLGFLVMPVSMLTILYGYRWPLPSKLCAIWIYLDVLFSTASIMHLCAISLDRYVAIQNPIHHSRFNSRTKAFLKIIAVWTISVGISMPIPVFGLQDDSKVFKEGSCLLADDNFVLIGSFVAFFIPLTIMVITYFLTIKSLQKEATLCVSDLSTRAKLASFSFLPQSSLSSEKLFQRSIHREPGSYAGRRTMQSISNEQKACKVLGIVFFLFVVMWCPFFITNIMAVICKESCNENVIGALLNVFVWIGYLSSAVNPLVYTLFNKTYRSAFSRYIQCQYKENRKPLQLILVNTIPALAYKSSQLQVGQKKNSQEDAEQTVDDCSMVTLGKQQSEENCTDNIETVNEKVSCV

CN(C)CCn1ccc2ccccc21
Activity [1]: Active

CN(C)CCc1cn(C)c2ccccc12
Activity [1]: Active

CN(C)CCn1ccc2cccc(OCc3ccccc3)c21
Activity [1]: Active

COc1cccc2ccn(CCN(C)C)c12
Activity [1]: Active

CN(C)CCn1ccc2cc(OCc3ccccc3)ccc21
Activity [1]: Active

CN(C)CCc1c[nH]c2ccccc12
Activity [1]: Active | Activity [2]: Active

CN(C)CCn1cnc2ccccc21
Activity [1]: Active

CC(C)CCn1ccc2ccccc21
Activity [1]: inactive

COc1ccc2[nH]cc(CCN(C)C)c2c1 [MEBUFOTENIN]
Activity [2]: Active | Activity [3]: Dose-dependent effect | ECmax [3]: 200 µM | Activity [4]: Dose-dependent effect | inhibition [5]: Active

COc1ccc2c(ccn2CCN(C)C)c1.O=C(O)/C=C/C(=O)O
Activity [1]: Active | Activity [3]: Dose-dependent effect | ECmax [3]: 200 µM | Activity [6]: inactive

COc1cccc2c1ccn2CCN(C)C
Activity [1]: inactive

CN(C)CCn1cccc1
Activity [1]: Active

COc1ccc2ccn(CCN(C)C)c2c1
Activity [1]: Active | Activity [3]: Dose-dependent effect | ECmax [3]: 200 µM | Activity [6]: Active

CNC1(c2ccccc2Cl)CCCCC1=O (stereo unspecified)
Activity [2]: Active

CN(C)CCn1c2ccccc2c2ccccc21
Activity [1]: Active

CN(C)CCn1ccc2c(OCc3ccccc3)cccc21
Activity [1]: inactive

CN(C)CCn1ccc2c(F)cccc21
Activity [1]: inactive

CN(C)C(=O)Cn1ccc2ccccc21
Activity [1]: inactive

CN(C)CCn1ccc2ccc(OCc3ccccc3)cc21
Activity [1]: Active

CN(C)CCn1ccc2cccc(F)c21
Activity [1]: Active

COc1ccc2c(CCN(C)C)c[nH]c2c1
Activity [3]: Dose-dependent effect | ECmax [3]: 200 µM | Activity [6]: inactive

CN(C)CCn1ccc2ccc(F)cc21
Activity [1]: Active

CN(C)CCn1ccc2cc(F)ccc21
Activity [1]: Active
